Assay results published in PMC2933822 (Chemical research in toxicology, 2010).
Entries after “also recorded” stand apart in the source; their conditions may differ. Where two headings read alike, the source gives them in different places.

Key:
[1] = tested on: Human HaCaT keratinocytes; test: Phototoxicity / dark cytotoxicity, neutral red uptake assay, UVA; assay type: cell-based; conditions: for IC50: HaCaT
[2] = tested on: A2780 human ovarian carcinoma cells; test: Phototoxicity / dark cytotoxicity, neutral red uptake assay, UVA; assay type: cell-based; conditions: for IC50: neutral red dye uptake; for IC50 (cisplatin)/IC50(photoPt): A2780, fold difference vs cisplatin under identical conditions
Outline: (§1)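 Cells were kept antibiotic-free in RPMI with 10% FBS at 37 °C in 5% CO2. They were washed in PBS, then given the test compound in EBSS for 1 h at 37 °C. Light plates received 5 J cm−2 UVA (1.77 mW cm−2, λmax 365 nm, below 320 nm filtered); dark plates were sham irradiated in parallel. Read-out was neutral red uptake. IC50 came from non-linear regression, 2-4 experiments in triplicate. The ratio is cisplatin IC50 (same conditions) over complex IC50.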

[3] = tested on: cisplatin-resistant derivative cell line A2780CIS; test: as above; assay type: cell-based, human; conditions: for IC50: neutral red dye uptake
Outline: as §1

[4] = tested on: DNA; test: Comet assay; assay type: cell-based, human; conditions: +UVA 5 J cm^−2, then H2O2
[5] = tested on: HaCaT, A2780, A2780CIS; test: Photo- and dark cytotoxicity stated in words across the cell lines; assay type: cell-based, human; conditions: UVA 365 nm irradiation
Outline: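 HaCaT keratinocytes (DMEM, 5% FBS, 1% non-essential amino acids) and A2780 or A2780CIS cells (RPMI, 10% FBS) were grown at 37 °C without antibiotics. Cells were PBS-washed, then exposed 1 h at 37 °C to test compound in EBSS. They received 5 J cm−2 UVA (1.77 mW cm−2, λmax 365 nm, <320 nm filtered), with sham-irradiated parallel dark plates. Read-out was neutral red uptake. IC50s came from non-linear regression, 2-4 experiments in triplicate.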

[6] = tested on: A2780 human ovarian carcinoma cells; conditions: cited from earlier work
[7] = tested on: a number of cell lines; conditions: photoactivated; cited from earlier work
[8] = tested on: cisplatin-resistant derivative cell line A2780CIS; conditions: cited from earlier work
[9] = tested on: Human HaCaT keratinocytes; conditions: cited from earlier work
[10] = +365 nm (5 J cm^−2 UVA), 1 h treatment, neutral red dye uptake
[11] = Dark (sham irradiated), neutral red dye uptake

Row | Compound | IC50 ([1]; Homo sapiens, light or radiation study) [µM] | IC50 ([1]; Homo sapiens, light or radiation study, 1 h) [µM] | IC50 ([2]; A2780, +365 nm (5 J cm^−2 UVA)) [µM] | IC50 ([2]; A2780, Dark (sham irradiated)) [µM] | IC50 (cisplatin)/IC50(photoPt) [2] | IC50 ([3]; +365 nm (5 J cm^−2 UVA)) [µM] | IC50 ([3]; Dark (sham irradiated)) [µM] | IC50 [1, 10] [µM] | IC50 [1, 11] [µM] | inhibition of DNA migration (DNA crosslinking), irradiated samples [4] | phototoxicity / photocytotoxicity [5] | IC50 (cisplatin)/IC50(photoPt) ([3]; fold difference vs cisplatin under identical conditions) | fold less phototoxic than 7t ([1]; HaCaT cells, UVA) | IC50 (cisplatin)/IC50(photoPt) [6] | fold more cytotoxic following irradiation than treatment with cisplatin [7] | IC50 (cisplatin)/IC50(photoPt) [8] | IC50 (cisplatin)/IC50(photoPt) [9]
1 | CN(C)CCCN1c2ccccc2Sc2ccc(Cl)cc21 [CPZ, Chlorpromazine, reference compound] | 240 | 9 |  |  |  |  |  |  |  |  |  |  |  |  |  |  | 
2 | cis,trans,cis-[Pt(N3)2(OH)2(NH3)(pentylamine)] [Complex 6c] |  |  | > 240 | > 240 | 0.6 | > 240 | > 240 | 224 | > 240 |  |  |  |  |  |  |  | 
3 | cis,trans,cis-[Pt(N3)2(OH)2(NH3)(propylamine)] [Complex 4c] |  |  | 93.4 | > 257 | 1.6 |  |  | 204 | > 257 |  |  |  |  |  |  |  | 
4 | cis,trans,cis-[Pt(N3)2(OH)2(NH3)(pyridine)] [Complex 7c] |  |  | 79.6 | > 244 | 1.9 | 109 | > 244 | 101 | > 244 | more effective at inhibiting DNA migration (at low doses) | the most phototoxic cis compounds investigated | 2.4 | approximately 10 fold |  |  |  | 
5 | trans,trans,trans-[Pt(N3)2(OH)2(NH3)(py)] [Complex 7t] |  |  |  |  |  |  |  |  |  |  | the most phototoxic molecule tested; also recorded: the most phototoxic complex which still maintains dark stability |  |  | 80.0 | up to 90 × | 15.4 | 21.2
